B1: tRNA (parent)
chain: GUUCCGUUGGCGUAAUGGUAACGCGUCUCCCUCCUAAGGAGAAGACUGCGGGUUCGAGUCCCGUACGGAACG

Fewer inactive variants are shown than the library holds. Bounds are passed on as bounds.

Variants of B1 are the subject of this data set. Kind of data set: yeast fitness relative to wild type (ratio to wild type); higher = fitter; tRNA-Arg(CCU), competitive growth, 37 C, YPD. The method in brief: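 Genotype frequency changes were the basis for Darwinian fitness relative to wild type. The frequencies came from 100-nucleotide paired-end sequencing of gene amplicons from the start population and each end population of pooled yeast strains with tRNA-Arg(CCU) gene variants at the native locus. Competition ran in YPD at 37°C for 24 hours in six replicates, genotypes needed ≥ 100 starting reads, and estimates < 0.5 were set to 0.5.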
Regarding GUUCCGUAGGCGUUGUGGUAACGCGUCUCCCCCCUAAGGAGAAGACUGCGGGUUCGUGUCCCGUACGGAACG [U8A A14U A15G U32C A57U], the yeast fitness was 0.599.
As for GUUCCGUAGGCGUAAUGGUAACGCGUCUCCCUCCUAAGGAGUAGACCGCGGGUUGGAGUCCCGUACGGAACG [U8A A42U U47C C55G], the figure is no more than 0.5; as for GUUCCGUAGGCGUACUGGUAGCGCGUUUCCCUCCUAAGGAGAAGAUUGCGGGUUCGAGUCCCGUACGGAACG [U8A A15C A21G C27U C46U], no more than 0.5; as for GUUCCGUAGGCGUAGUGGUAACGCGUAUCCCUCCUAAGGAGAAGACUGCGGGUUCGAGUCCCGUACGGAACG [U8A A15G C27A], 0.549.
As to GUUCCGUAGGCGUAAUGGUCACGCGUCUCCCUCCUAAGGAGAAGACUGCGGGUUCGAGUCCAGUACGGAACG [U8A A20C C62A], the yeast fitness is no more than 0.5.
In the case of GUUCCGUAGGCGUAAUGGUGACGCGCCUCCCUCCUAAGGCGAAGACUGCGGGUUCGAGUCCCGUACGGAACG [U8A A20G U26C A40C], the yeast fitness is 0.617.
The value for GUUCCGGUGGCGUAAUGGUAACGCGUCUCCCUCCUAAGGAGAAGACUGCGGGUCGGAGUCCCGUACGGAACG [U7G U54C C55G] was no more than 0.5; that for GUUCCGUAGGCGUAAUGGUAACGCGUCUCCCUCCUAAGGAGAAGACUGCGGGUUCGAGUCCCGUCCGGAUCG [U8A A65C A70U] was 0.525.
As for GUUCCGUAGGCGUAAUGGUGACGCGUCUCCCUACUAAGGAGAAGACUGCGGGUUCGGGUCCCGUACGGAACG [U8A A20G C33A A57G], the figure is no more than 0.5; as for GUUCCGUAGGCGUAAUGGUACCGCGUCUCCCUCCUAAGGAGAAGACUGCGGGUUCCAGUCCCGUACGGAACG [U8A A21C G56C], no more than 0.5.
Turning to GUUCCGUAGGCGUCAUGGUAACGUGUCUCCCUCCAAAGGAGAAGACUGCGGGUUCGAGUCCCAUACGGAACG [U8A A14C C24U U35A G63A], the yeast fitness worked out at 0.803.
The value for GUUCCGUAGGCGUCAUGGUAACGCGUCUCCCUCCUAAGGAGAAGACUGGGGGUUCGAGUCCCGUACGGAUCG [U8A A14C C49G A70U] was 0.515; that for GUUCCGUAGGCGUAAUGGUAACGCGUCUCCCUCCUAAGGAGUAGACUGCGGGUUCGAGUCCAGUACGGACCG [U8A A42U C62A A70C] was no more than 0.5.
As for GUUCCGUAGGCGUAAUGGUAACGCGUCUCCCUCCUAAGGAGAUGACUGCGGCUUCGAGUACCGUACGGAACG [U8A A43U G52C C60A], the figure is no more than 0.5; as for GUUCCGUAGGCGUAUUGGUAACGCGUCUCCCUCCUACGGAGAAGACUGCGGGUUCGAGUCCCGUACGAAACG [U8A A15U A37C G68A], no more than 0.5; as for GUUCCGUAGGCGUCAUGGUAACGCGUCUCCAUCCUAAGGACAAGACUGAGGGUUCAAGUCCCGUACGGACCG [U8A A14C C31A G41C C49A G56A A70C], 0.533.
As for GUUCCGUAGGCGUAAUGGUAACGCGUCUCCCUCCUAAGGUGAAGACUGCGGCUUCGAGUCCCGUACGGAACG [U8A A40U G52C], the figure is 0.573.
With GUUCCGUAGGCGUAUUGGUAACGCGUCUCCCUCCUAAGGAGAAGACUGCGGGUUCGAGUCUCGUACGGAACG [U8A A15U C61U], the yeast fitness is no more than 0.5.
GUUCCGUAGGCGUAAUGGUCACGCGUCUCCCUCCUAAGGAGAUGACUGCGGGUUCGAGUCCCGUACGGCACG [U8A A20C A43U A69C]: the yeast fitness was no more than 0.5.
As for GUUCCGUAGGGGUAAUGGUAACGCGUCUCCCUCGUAAGGAGAAGACUGCGGGUUCGAGUCCCGUACGGAACG [U8A C11G C34G], the figure is 0.624.
For GUUCCGGUGGCGUAAUGGUAACGCGUCUCCCUCCUAAGGAGAAGACCGCGGGUUCGAGUCCCGUACGGAACG [U7G U47C], the yeast fitness turned out to be 0.845.
As for GUUCCGUAGGCGUAUUGGUAAGGCGUCUCCUUCCUAAGGAGAAGACUGCGGGUUCGCGUCCCGAACGAAACG [U8A A15U C22G C31U A57C U64A G68A], the figure is no more than 0.5; as for GUUCCGUAGGUGUAGUGGUAACGCGUCUCCCUCCUAAGGAGAAGACUGCGGGUUCGAGUCCCCUACGGAACG [U8A C11U A15G G63C], no more than 0.5; as for GUUCCGUAGGCGUGAUGGUAACGGGUCUCCCUCCUAAGGAGAAGACUGCGGGUUCGAGUCCCGUCCGGAACG [U8A A14G C24G A65C], no more than 0.5.
On to GUUCCGUAGGAGUAAUGGUAACGCGUCUCCCUCCUGAGGAGAAGACUGCGGGUUCGAGUCGCGUACGGGACG [U8A C11A A36G C61G A69G], for which the yeast fitness was no more than 0.5.
As for GUUCCGUAGGCGUCAUGGUAACGCGUCUCCAUCCUAAGGACAAGACUGAGGGUUCAAGUCCCAUACAGAACG [U8A A14C C31A G41C C49A G56A G63A G67A], the figure is no more than 0.5.
The value for GUUCCGUAGGCGUACUGGUAGCGCGUUUCCCUCCUAAGGAGAAGAUUGCGGGUUCGAGUCCCGUACGGAGCG [U8A A15C A21G C27U C46U A70G] was no more than 0.5; that for GUUCCGUAGGCGUAAUGGUAACGCGUCUCCCUCCUAAGGAGAAGACUGCGGGUUCGAGUCCCGUACGGGACG [U8A A69G] was 0.604.
The value for GUUCCGUAGGCGUAAUGGUAACGCGUCUCCCUCCUAAGGAGAAGACUGCGGGUUCGAGUCCCGUACGGUACG [U8A A69U] was 0.719; that for GUUCCGUAGGCGUAAUGGUAACGCGUCUCCCUCCUAAGGAGAAGACUGCGGGUUCGAGUCCCGUACGGCACG [U8A A69C] was 0.915.
GUUCCGGUGGCGUAAUGGUAACGCGUCUCCCUCCGAAGGAGAAGACUGCGGGUUCGAGUCCCGUACGGAACG [U7G U35G]: the yeast fitness came to 0.536.
Regarding GUUCCGUAGGCGUAAUGGUAGCGCGUCUCCCUCCUAAGGAGAAGACUGCGGGUUCGAGUCCCGUACGGAACG [U8A A21G], the yeast fitness came out at 0.681.
As for GUUCCGUAGGAGUGAUGGUAACGAGUCUACCUCUUAAGGAGAAGACUGCGGGUUCGAGUCGCGUCCGGAACG [U8A C11A A14G C24A C29A C34U C61G A65C], the figure is no more than 0.5; as for GUUCCGUAGGCGUAAUGGUAGCGCGUCUCCCUCCUGAGGAGAAGACUGCGGGUUCGAGUCCCGUACGGAACG [U8A A21G A36G], 0.65.
Consider GUUCCGGUGGCGUAAUGGUAACGCGCCUCCCUCCUAAGGAGUAGAUUGCGGGUUCGAGUCCCGUACGGAACG [U7G U26C A42U C46U], for which the yeast fitness turned out to be 0.581.
Consider GUUCCGUAGGCGUAUUGGUAACGCGUGUCCCUCCUGAGGAGAAGACUGCGGGUUCGAGUCCCGUACGGACCG [U8A A15U C27G A36G A70C], for which the yeast fitness is no more than 0.5.
As for GUUCCGGUGGCGUAAUGGUAACGCGUCUCCCUCCUAAGGAGAAGACUGCGGGUCCGAGUCCCGUAAGGAACG [U7G U54C C66A], the figure is no more than 0.5.

(Values after the RNAGym collection of RNA variant scans (doi:10.1126/science.aae0568).)
